This passage reports Activity, IC50 and EC50 results from ChEMBL document CHEMBL4014306, “Pyrazolopyrimidines as Potent Stimulators for Transient Receptor Potential Canonical 3/6/7 Channels” (J Med Chem, 2017).

Holding throughout (type): cell-based
One series concerns HEK293. Briefly: Induction of intracellular calcium level in HEK293 cells at 100 uM measured for 2.5 mins by Fluo-4-AM dye based FLIPR assay. To be noted: human, hek293, 2.5 min. Background: Calcium assays in cells follow changes in intracellular calcium, usually with a dye or a luminescent sensor.
Series [1] deals with T1, Short transient receptor potential channel 4 (Mus musculus, UniProt Q9QUQ5).
T1 sequence (Q9QUQ5 whole entry): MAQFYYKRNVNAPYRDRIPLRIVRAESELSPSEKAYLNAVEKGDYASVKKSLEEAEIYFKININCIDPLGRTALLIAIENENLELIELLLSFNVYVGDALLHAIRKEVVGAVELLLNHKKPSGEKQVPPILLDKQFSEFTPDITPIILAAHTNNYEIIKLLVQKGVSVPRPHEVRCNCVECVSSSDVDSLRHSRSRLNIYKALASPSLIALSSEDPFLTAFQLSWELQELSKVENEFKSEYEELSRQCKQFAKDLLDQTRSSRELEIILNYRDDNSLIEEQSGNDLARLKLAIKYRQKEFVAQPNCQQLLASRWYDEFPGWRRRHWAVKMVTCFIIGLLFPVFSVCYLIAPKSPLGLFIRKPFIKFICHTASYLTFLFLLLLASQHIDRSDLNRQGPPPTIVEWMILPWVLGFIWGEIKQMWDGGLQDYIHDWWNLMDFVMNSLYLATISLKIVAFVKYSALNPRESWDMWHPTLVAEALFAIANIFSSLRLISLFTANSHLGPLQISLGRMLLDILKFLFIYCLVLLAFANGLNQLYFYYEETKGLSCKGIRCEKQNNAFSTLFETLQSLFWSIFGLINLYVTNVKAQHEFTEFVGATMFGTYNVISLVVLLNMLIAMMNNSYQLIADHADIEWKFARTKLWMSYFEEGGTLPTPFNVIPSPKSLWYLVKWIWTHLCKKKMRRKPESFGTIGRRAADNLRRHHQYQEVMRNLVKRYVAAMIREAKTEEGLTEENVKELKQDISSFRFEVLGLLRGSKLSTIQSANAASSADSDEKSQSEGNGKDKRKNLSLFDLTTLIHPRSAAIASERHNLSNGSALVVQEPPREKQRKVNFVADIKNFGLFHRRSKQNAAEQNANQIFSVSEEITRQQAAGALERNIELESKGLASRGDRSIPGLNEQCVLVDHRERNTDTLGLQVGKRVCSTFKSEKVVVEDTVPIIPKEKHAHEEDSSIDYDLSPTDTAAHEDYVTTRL
Briefly: Antagonist activity at mouse TRPC4beta expressed in HEK293 cells co-expressing MOR decrease in DAMGO-evoked intracellular calcium level by Fluo-8-AM dye-based fluorescence assay. The procedure, abridged: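 MOR/TRPC4β HEK293 cells loaded with Ca2+ dye. Compound given before 1 μM DAMGO. IC50 estimated from one experiment in triplicate.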

The target of series [2] is T2, Short transient receptor potential channel 6 (Mus musculus, UniProt Q61143).
T2 sequence (Q61143 whole entry): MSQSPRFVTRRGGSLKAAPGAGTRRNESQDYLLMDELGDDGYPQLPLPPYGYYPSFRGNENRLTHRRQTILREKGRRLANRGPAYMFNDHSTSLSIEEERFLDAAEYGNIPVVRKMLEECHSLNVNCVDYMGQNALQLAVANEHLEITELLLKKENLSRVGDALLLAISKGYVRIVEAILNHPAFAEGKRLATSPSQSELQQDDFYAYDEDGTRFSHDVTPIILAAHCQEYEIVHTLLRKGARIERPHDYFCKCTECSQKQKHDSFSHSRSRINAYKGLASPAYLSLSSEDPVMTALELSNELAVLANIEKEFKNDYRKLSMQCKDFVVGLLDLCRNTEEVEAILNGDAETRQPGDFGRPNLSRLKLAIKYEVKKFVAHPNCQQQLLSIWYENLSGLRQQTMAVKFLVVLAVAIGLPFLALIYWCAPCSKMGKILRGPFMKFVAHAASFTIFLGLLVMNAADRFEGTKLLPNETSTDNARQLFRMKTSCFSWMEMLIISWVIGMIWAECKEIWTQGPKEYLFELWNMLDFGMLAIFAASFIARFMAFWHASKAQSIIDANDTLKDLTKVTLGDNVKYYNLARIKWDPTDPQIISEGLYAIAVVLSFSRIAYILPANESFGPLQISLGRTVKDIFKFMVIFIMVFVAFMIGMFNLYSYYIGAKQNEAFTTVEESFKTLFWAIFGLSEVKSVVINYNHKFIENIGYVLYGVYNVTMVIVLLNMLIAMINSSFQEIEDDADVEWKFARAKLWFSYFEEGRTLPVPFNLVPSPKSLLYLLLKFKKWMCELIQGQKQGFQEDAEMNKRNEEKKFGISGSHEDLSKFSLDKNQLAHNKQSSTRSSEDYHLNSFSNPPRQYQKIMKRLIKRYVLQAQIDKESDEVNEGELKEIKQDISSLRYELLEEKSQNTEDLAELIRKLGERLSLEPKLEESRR
Description: Agonist activity at mouse TRPC6 expressed in HEK293 cells co-expressing Gq11-PLCbeta fused M5 receptor assessed as increase in intracellular calcium level measured for 2.5 mins by Fluo-8-AM dye-based fluorescence assay.

With `C[N+](C)(C)CCOC(N)=O.[Cl-]` [CARBACHOL], in the series with HEK293, the Activity result is recorded as “Toxic”. The IC50 is the concentration that gives 50% inhibition. The term EC50 denotes the concentration giving half of the maximal effect. For `Cc1nn2c(O)cc(C3(C)CCN(C(=O)OC(C)(C)C)CC3)nc2c1-c1ccc(F)cc1`, the 50% inhibitory concentration (IC50) result in series [1] was “Not Active”. Besides, in series [2], the EC50 result is reported as “Not Active”.

Take `Cc1nn2c(O)cc(C3(C)CCN(S(=O)(=O)c4c(F)cccc4F)CC3)nc2c1-c1ccc([N+](=O)[O-])cc1`: in series [1], the IC50 entry is on record as “Not Active”. Moreover, in series [2], the EC50 entry was “Not Active”. On to `COc1ccc(S(=O)(=O)N2CCC(C)(c3cc(O)n4nc(C)c(-c5ccc(F)cc5)c4n3)CC2)cc1`, for which, in series [1], the IC50 entry is given as “Not Active”. In addition, the EC50 result in series [2] is recorded as “Not Active”.

Take `Cc1nn2c(O)cc(C3CCN(C(=O)c4ccc(Br)nc4)CC3)nc2c1-c1ccc(F)cc1`: the IC50 in series [1] (read-out: IC50) is 10 µM. Besides, in series [2] (read-out: EC50), the EC50 came to 12.3 µM. Take `Cc1nn2c(O)cc(C3CCN(C(=O)OC(C)(C)C)CC3)nc2c1-c1ccc(Cl)cc1`: in series [1], the IC50 entry is on record as “Not Active”. For the same compound, the concentration giving a half-maximal response (EC50) result in series [2] is “Not Active”. For `CCOC(=O)N1CCC(c2cc(O)n3nc(C)c(-c4ccc([N+](=O)[O-])cc4)c3n2)CC1`, the IC50 entry in series [1] is recorded as “Not Active”. The EC50 in series [2] (read-out: EC50) was 2 µM. On to `Cc1nn2c(O)cc(C3(C)CCN(C(=O)C(C)(C)C)CC3)nc2c1-c1ccc(F)cc1`, for which the IC50 result in series [1] is reported as “Not Active”. Also, the EC50 result in series [2] was “Not Active”.

In the case of `CCOC(=O)N1CCC(C)(c2cc(O)n3nc(C)c(-c4ccc([N+](=O)[O-])cc4)c3n2)CC1`, the IC50 result in series [1] is listed as “Not Active”. Besides, the EC50 in series [2] (read-out: EC50) was 8 µM. On to `COc1ccc(CC(=O)N2CCC(C)(c3cc(O)n4nc(C)c(-c5ccc([N+](=O)[O-])cc5)c4n3)CC2)cc1OC`, for which the concentration for half-maximal inhibition (IC50) result in series [1] is “Not Active”. The EC50 result in series [2] was “Not Active”.

Take `Cc1nn2c(O)cc(C3CCN(C(=O)C(C)(C)C)CC3)nc2c1-c1ccc(F)cc1`: in series [1], the IC50 entry is given as “Not Active”. The concentration for a half-maximal effect (EC50) result in series [2] is listed as “Not Active”. Regarding `CCC(=O)N1CCC(C)(c2cc(O)n3nc(C)c(-c4ccc(F)cc4)c3n2)CC1`, the IC50 entry in series [1] is “Not Active”. In addition, the EC50 entry in series [2] is listed as “Not Active”. For the compound `CCC(=O)N1CCC(c2cc(O)n3nc(C)c(-c4ccc(F)cc4)c3n2)CC1`, the half-inhibitory concentration (IC50) in series [1] (read-out: IC50) turned out to be 35 µM. The EC50 in series [2] (read-out: EC50) came to 28.8 µM.
